{"data": "Published values collected from several papers", "note": "Each line is one published result; the experiments were not run side by side."}
{"Structure (SMILES)": "O=C(NCc1ccc(Cl)cc1)C1CC1c1ccccc1 (stereo not drawn)", "target or system": "Chikungunya virus", "assay": "viral replication, luciferase", "system": "BHK-21", "conditions": "16 h", "endpoint": "IC50", "value": "> 100 µM"}
{"Structure (SMILES)": "CO/N=C1\\CN(c2nc3c(cc2F)c(=O)c(C(=O)O)cn3C2CC2)CC1CN (stereo not drawn)", "target or system": "Haemophilus influenzae", "assay": "microbial growth", "endpoint": "MIC", "value": "2 µg/mL"}
{"Structure (SMILES)": "Cc1ccc(C2CC2C(=O)NC(C(N)=O)c2ccccc2)cc1C (stereo not drawn)", "target or system": "Chikungunya virus", "assay": "viral replication, luciferase", "system": "BHK-21", "conditions": "16 h", "endpoint": "IC50", "value": "> 100 µM"}
{"Structure (SMILES)": "O=C(O)c1cn(C2CC2)c2cc(N3CCNCC3)c(F)cc2c1=O", "target or system": "Haemophilus influenzae", "assay": "microbial growth", "endpoint": "MIC", "value": "> 4 µg/mL"}
{"Structure (SMILES)": "COc1ccc(O)c(C(C)(C)C)c1", "assay": "DPPH scavenging, absorbance", "endpoint": "IC50", "value": "10.1 µg/mL"}
{"Structure (SMILES)": "O=C(Nc1ccc(O)cc1)c1ccccc1O", "target or system": "Chikungunya virus", "assay": "viral replication, luciferase", "system": "BHK-21", "conditions": "16 h", "endpoint": "IC50", "value": "> 100 µM"}
{"Structure (SMILES)": "Cc1c2ccncc2c(C)c2c1[nH]c1ccccc12", "target or system": "THP-1", "assay": "TNF-α release, inhibitor, ELISA", "conditions": "17 h, LPS-stimulated", "endpoint": "IC50", "value": "0.44 µM"}
{"Structure (SMILES)": "COc1c2ccoc2cc2oc(=O)ccc12", "target or system": "HEp-2", "assay": "cell growth or viability, WST-1", "conditions": "48 h", "endpoint": "IC50", "value": "23.4 µM"}
{"Structure (SMILES)": "O=c1c(O[C@@H]2O[C@H](CO)[C@H](O)[C@H](O)[C@H]2O)c(-c2ccc(O)c(O)c2)oc2cc(O)cc(O)c12", "assay": "DPPH scavenging, absorbance", "conditions": "30 min", "endpoint": "IC50", "value": "142 µM"}
{"Structure (SMILES)": "O=C1O[C@H]([C@@H](O)CO)C(O)=C1O", "assay": "DPPH scavenging", "endpoint": "IC50", "value": "10.2 µM"}
{"Structure (SMILES)": "O=C(Nc1ncc([N+](=O)[O-])s1)c1cc(Cl)ccc1Cl", "target or system": "Chikungunya virus", "assay": "viral replication, luciferase", "system": "BHK-21", "conditions": "16 h", "endpoint": "IC50", "value": "8.3 µM"}
{"Structure (SMILES)": "C[C@]12CCC(=O)C(O)=C1CC[C@@H]1[C@@H]2CC[C@]2(C)C(=O)CC[C@@H]12", "target or system": "FaDu", "assay": "cell growth or viability", "conditions": "72 h", "endpoint": "IC50", "value": "> 20 µM"}
